MsrA inh – inhibits bovine methionine sulfoxide reductase A. purified bovine MsrA, absorbance read-out. inhibition, % at 15.5 µM. 360,000 compounds, 0.75% hits. AID 651718; in the data active = inhibition above about 4.5%;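 also: 0% = vehicle wells with enzyme and 100% = reference inhibitor wells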
NadD block – NadD (S. aureus) enzyme inhibition; purified NadD enzyme, colorimetric absorbance read-out; inhibition, % at 20 µM; 360,000 compounds, 0.78% hits; in the data active = inhibition above about 26%
NR2E3 ag-1 – activates human NR2E3 receptor; Q9Y5X4; CHO-S Gal4-NCOR/VP16-NR2E3 two-hybrid, luciferase; inhibition of corepressor binding, % at 3.98 µM; 360,000 compounds, 0.35% hits;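 active = inhibition above the mean of all tested compounds plus 3 SD, cut at about 70% in these data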;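 also: 0% = DMSO with NR2E3 transfected cells and 100% = cells lacking NR2E3 construct; higher means lower luciferase signal from less NR2E3 corepressor binding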
bovine MsrA act – activates bovine MsrA enzyme; purified bovine MsrA, absorbance read-out; activation, % at 10.6 µM; 360,000 compounds, 0.3% hits; AID 602163; in the data active = activation above about 7.5%;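 also: 0% = vehicle and 100% = reference activator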
NR2E3 ag-2 – activates human photoreceptor nuclear receptor NR2E3 | inhibition of corepressor binding, % at 4.78 µM | 320,000 compounds, 0.12% hits | GST-NR2E3/biotin-RetCOR TR-FRET, 1536-well;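 active = percent inhibition above the cutoff of mean plus 3 SD of all tested compounds, set per screening campaign, cut at about 20% in these data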;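 also: 0% = DMSO wells and 100% = biotin wells as full block of FRET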
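Material – GST-tagged NR2E3 plus biotinylated RetCOR corepressor · Quantity – NR2E3 fusion 1.35 nM · Times – 5 h incubation at 4 °C · Medium – pH 7.5 Tris-based buffer · Technique – TR-FRET, Eu(K)-anti-GST donor, streptavidin-D2 acceptor, ex 340, em 617/671 nm · Benchmarks – high control biotin, low control 0.6% DMSO · Format – 1536-well plates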
GalR3 antagonist – human GalR3 antagonism; O60755; HEK293 GalR3-CNG cAMP membrane potential fluorescence; galR3 body fused to GalR1 C-terminus; inhibition, % at 3 µM; 360,000 compounds, 0.44% hits; AID 651719;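 active = inhibition above the screen-wide average plus 3 SD, cut at about 13% in these data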;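 also: forskolin and galanin both at EC90 stimulate the cells; cAMP rise reported by CNG channel membrane potential dye signal; 0% = forskolin plus galanin with DMSO and 100% = forskolin alone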
Target sequence (O60755 1-299 limits assumed): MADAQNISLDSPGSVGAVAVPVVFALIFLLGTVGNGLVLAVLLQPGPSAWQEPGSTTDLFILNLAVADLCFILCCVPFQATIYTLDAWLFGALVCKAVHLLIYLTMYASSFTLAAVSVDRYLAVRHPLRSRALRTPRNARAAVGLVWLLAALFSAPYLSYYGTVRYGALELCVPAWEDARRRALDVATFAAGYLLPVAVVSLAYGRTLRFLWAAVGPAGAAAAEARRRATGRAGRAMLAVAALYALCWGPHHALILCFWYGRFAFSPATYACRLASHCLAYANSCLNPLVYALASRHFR
NR2E3 agonist cf – NR2E3 (human) agonism, confirmation | cell-free NR2E3 corepressor release, TR-FRET, 5 h | activation (reported as inhibition), % at 3.98 µM | shares compounds with NR2E3 ag-2 | 360 compounds, 39% hits; in the data active = activation above about 20%
PPARg-NCOR2 ctr – counter-screen for NR2E3 agonists: human PPARgamma-NCOR2 interaction agonists; 360 compounds, 45% hits; TR-FRET PPARg-NCOR2 coregulator interaction, biochemical; inhibition, % at 3.98 µM; shares compounds with NR2E3 ag-2; AID 504787; in the data active = inhibition above about 20%;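 also: 0% = DMSO vehicle and 100% = wells without protein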
* marks the source's active call; other numbers are inactive results; . = not tested or not shown. Rows were chosen to be rich in hits. Some 2.5% of all compounds tested hit in one or more screens of this group.

SMILES	MsrA inh	NadD block	NR2E3 ag-1	bovine MsrA act	NR2E3 ag-2	GalR3 antagonist	NR2E3 agonist cf	PPARg-NCOR2 ctr
COc1cc(-c2nc3ccccn3c2/N=C/c2ccccc2)ccc1O	4	2	-11	-3	-10	-5	.	.
Cc1c(NC(=O)COc2ccccc2Cl)c(=O)n(-c2ccccc2)n1C	-1	5	-41	-2	5	-6	.	.
Cc1cccc2c1NC(=O)C21N2CCCC2C(C(=O)c2ccc3ccccc3c2)C12C(=O)Nc1ccccc12 (stereo unspecified)	.	.	.	.	-1	.	.	.
O=C(O)c1cc(-c2cccnc2)nc2ccc(Br)cc12	1	4	0	-3	56*	-6	58*	57*
O=C(Nc1ccc(NC(=O)c2cc([N+](=O)[O-])ccc2N2CCOCC2)cc1)c1cccs1	4.6*	5	1	-5	-4	0	.	.
C[C@@H]1CCCCO[C@H](CN(C)S(=O)(=O)c2cccs2)[C@@H](C)CN([C@H](C)CO)C(=O)c2cc(NC(=O)Nc3ccc4c(c3)OCO4)ccc2O1	3	18	-30	-2	.	-5	.	.
O=S(=O)(NCc1cccs1)c1cccc(S(=O)(=O)N2CCCCC2)c1	4	-9	-11	-11	34*	-2	-6	-6
COc1ccccc1C1C(C(=O)c2cc3ccccc3o2)=C(O)C(=O)N1c1cc(C)on1 (stereo unspecified)	1	12	-5	-4	22*	2	20*	19
CCOc1ccccc1NC(=O)CCSc1nc2n[nH]c(C)c2c(=N)n1-c1ccccc1Cl	1	8	-30	-1	26*	-3	32*	34*
CC1NC(=O)NC1CCCCCC(=O)Nc1ccc(F)cc1 (stereo unspecified)	-1	-3	-18	-2	86*	-3	89*	90*
CCOC(=O)c1c(NC(=O)CSc2ncccn2)sc2c1CC(C)(C)NC2(C)C	0	-8	-17	-2	0	-3	.	.
CCOc1ccc2c(c1)c(N=NC(N)=S)c(O)n2C	2	-6	-16	-3	-2	-7	.	.
CCSc1nnc(NC(=O)c2nc(-c3ccccc3)n(-c3ccccc3)n2)s1	2	5	7	-13	3	1	.	.
O=C(Nc1ccc(S(=O)(=O)Nc2nccs2)cc1)c1ccc(F)cc1	-1	1	-19	-1	4	6	.	.
Cc1cc(/C=C(/C#N)c2nc3ccccc3[nH]2)c(C)n1-c1ccccc1C(=O)O	2	7	-31	-2	-5	-5	.	.
CCOC(=O)c1c(-c2ccc(C)s2)csc1N	1	5	-8	-1	68*	-4	-4	-5
O=C(O)c1cc(-c2cccs2)nc2ccc(Br)cc12	2	-3	-35	-2	41*	-11	41*	53*
Cc1cc(C)c2nc3sc(C(=O)N4CCOCC4)c(N)c3cc2c1	0	-2	-189	-2	-5	1	.	.
CCCn1nc(C(=O)N2CCc3ccccc3C2)c2ccccc2c1=O	0	-8	-3	-12	-3	1	.	.
CCc1cc2c(=O)n(-c3ccccc3)c(=S)[nH]c2s1	4	1	-5	-8	23*	-3	1	-2
Cc1ccc(-c2nc(NC(=O)c3ccc(S(=O)(=O)N(CCC#N)CCC#N)cc3)sc2-c2ccccc2)cc1	-1	2	-23	-3	1	-1	.	.
Cc1c(NC(=O)c2ncn[nH]2)cccc1-c1nc2ccccc2s1	0	7	-13	-5	20*	-4	5	18
Cc1onc(-c2ccccc2Cl)c1C(=O)Nc1nnc(-c2ccc(Br)cc2)s1	0	4	14	-1	22*	.	14	15
COc1cccc(C2=Nn3c(nnc3-c3ccccc3O)SC2)c1	1	19	0	-5	-2	-3	.	.
COC(=O)CCCC[C@H]1SC[C@H]2NC(=O)N[C@]21O	.	.	.	.	63*	.	61*	47*
SMILES	MsrA inh	NadD block	NR2E3 ag-1	bovine MsrA act	NR2E3 ag-2	GalR3 antagonist	NR2E3 agonist cf	PPARg-NCOR2 ctr
COC(=O)c1c(Cl)c2n3ccccc3c(C)c(-c3ccccc3)c-2c1C(=O)OC	2	-5	-1	-2	61*	-3	69*	70*
Cc1nnc(Sc2cc(C(=O)NC3CC3)c3ccccc3n2)s1	0	-5	0	-5	1	-1	.	.
O=C(O)c1cc(-c2ccc3c(c2)OCO3)nc2ccc(Br)cc12	3	6	-43	-2	38*	-4	44*	55*
COc1ccc(C2C3=C(CCCC3=O)Nc3ccc4ncccc4c32)cc1OC (stereo unspecified)	1	1	5	-4	1	-4	.	.
CCOc1ncccc1C(=O)Nc1ccc(S(=O)(=O)NC2=NCCCCC2)cc1	0	-5	-30	-3	-3	-6	.	.
Cc1ccc(-n2c(=S)[nH]c3c(oc4ccccc43)c2=O)cc1C	0	0	-26	5	43*	-3	35*	33*
CSc1nc(N)nc(SCC(=O)c2ccc(C)cc2)c1C#N	1	-3	-21	-6	47*	-5	8	10
CC1CC(C)(C)NC(=S)N1CCC(=O)NCc1ccc(F)cc1 (stereo unspecified)	0	5	3	-13	0	-3	.	.
O=C(Nc1nnc(Cc2ccccc2)s1)c1cccs1	2	0	-30	3	27*	-5	-2	4
COCCNC(=S)N/N=C(\C)c1ccc(OC)cc1	2	3	-5	-3	-2	-5	.	.
Cc1c(NC(=O)c2ccc(N3CCCC3)c([N+](=O)[O-])c2)cccc1-c1nc2ccccc2s1	1	28	-39	-6	0	-7	.	.
O=C(/C=C/c1ccco1)Nc1ccccc1C(=O)O	3	-2	-109	-6	4	-4	.	.
CCCCc1ccc(C2C(C#N)=C(N)SC(N)=C2C#N)s1	.	.	.	.	42*	.	-1	-2
COc1ccc(OC)c(NC(=O)CSCc2cnn(-c3ccccc3)c2-n2cccc2)c1	0	-13	-39	0	0	-1	.	.
Cc1ccn2c(NC3CCCC3)c(-c3ccncc3)nc2c1	1	-5	0	-2	-4	-1	.	.
CCOC1=C2CN(S(=O)(=O)c3ccc(C)cc3)[C@H](c3ccccc3)C[C@@H]2N(S(=O)(=O)c2ccc(C)cc2)[C@H](c2ccccc2)C1	0	5	7	-2	.	-5	.	.
C#CCn1c(=NC(=O)CSC(C)=O)sc2cc(F)ccc21	.	7	15	-2	27*	.	11	20*
O=c1c2oc3ccccc3c2[nH]c(=S)n1-c1ccc(F)cc1	0	-1	8	-8	44*	-2	32*	24*

Compound activity deposited in PubChem BioAssay by several laboratories.
